Results taken from ChEMBL document CHEMBL4513216, “Probing the Open Global Health Chemical Diversity Library for Multistage-Active Starting Points for Next-Generation Antimalarials” (ACS Infect Dis, 2020).

experiment: Toxicity liver stage against HepG2, at 10uM; type: cell-based; design: test concentration 10 uM, cell line HepG2-A16-CD81EGFP; details: human, HepG2-A16-CD81EGFP cells; read-out: INHIBITION
How it was run: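 Uninfected HepG2-A16-CD81EGFP cells, 3 × 10^3 per well, 1536-well, plated on prespotted compound at 10 μM final, parasite-free screening media added to match infected plates; puromycin 10 μM positive, DMSO 0.5% negative; run in parallel with 48 h PbLuc assay at 37 °C, 5% CO2; viability by CellTiter-Glo luminescence, normalized to controls.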

SMILES	cytotoxicity at 10 µM
CC(C)NC(=O)N[C@H]1C[C@@H](Cc2cc(CN3CCOCC3)on2)C1(C)C	-5.5%
CC(=O)N1N=C(COc2ccc3c(c2)OCO3)OC1c1ccc(C)cc1 (stereo not given)	1.22%
COC(=O)CCCNC(=O)N1CCc2c([nH]c3ccc(Cl)cc23)C1	9.43%
COc1ccc(C[C@H]2CN(C(=O)c3cnoc3)CC[C@@H]2OC)cc1	4.09%
CCOCC1CN(C(=O)c2cnoc2C)Cc2cn(CC3CC3)nc21 (stereo not given)	17%
COCCN1CCCc2sc(C(=O)NCC3CCCO3)nc21 (stereo not given)	5.96%
CCOCc1ncn2c1CN(S(=O)(=O)c1ccc(OC)cc1)CC2	0.199%
CCOCc1ncn2c1CN(S(=O)(=O)c1ccc(C)cc1)CC2	-0.602%
Cc1cnc(CNC(=O)[C@@H]2CC[C@@H]3[C@@H](CCN3Cc3ccco3)O2)cn1	0.296%
CCCN(CC)C(=O)c1ncn2c1CN(C)S(=O)(=O)c1ccccc1-2	-152%
CCS(=O)(=O)N1CCC2(COCc3cnc(N4CCOCC4)nc32)C1 (stereo not given)	-4.92%
Cc1nc(CN2CC[C@H]3C[C@H](c4ccncn4)O[C@@H]3C2)cs1	-144%
Cc1c(C)n(CC(O)CN2CCCCCC2)c2c(Cl)cccc12 (stereo not given)	-21.9%
O=C(NCCN1CCOCC1)c1nc(-c2ccc3[nH]ccc3c2)no1	-7.53%
CC1(C)CC(=O)c2cnc3nc(N4CCCCC4)nc(O)c3c2C1	-0.0124%
CCc1cnc2c(c1Nc1ccc(OC)cc1)c(=O)n(C)c(=O)n2C	4.26%
COCCNC(=O)c1ccc2c(=O)n3c(nc2c1)CCN(C)CC3	-1.02%
O=S(=O)(c1cn[nH]c1)N1C[C@@H](O)[C@H](N2CCc3ccccc3C2)C1	-3.47%
O=C(c1ccc(-n2cccn2)nc1)N1CCCC(c2cnccn2)C1 (stereo not given)	4.32%
Cc1cc(C)nc(N2CCC(CNC(=O)c3cnccn3)CC2)n1	-26.1%
Cc1cc(N2CCCC2c2cc(Nc3cnccn3)nc(C)n2)ncn1 (stereo not given)	-14%
CN(C)C(=O)CN1CCCC(CCCc2ccccn2)(C(N)=O)C1 (stereo not given)	-23.2%

SMILES	cytotoxicity at 10 µM
Cc1nn(C)c(C)c1NC(=O)CNC(c1ccc(F)cc1)C1CCC1 (stereo not given)	-1.65%
CCCC(NC(=O)c1ccccn1)c1nnc2ccccn12 (stereo not given)	-6.54%
O=C(COc1ccc2c(c1)CCCC2=O)NCc1ccco1	3.39%
CC(C)S(=O)(=O)C(C)C(=O)Nc1ccc2oc(C3CC3)nc2c1 (stereo not given)	1.77%
CN(CCOc1ccccc1Cl)S(=O)(=O)N1CCOCC1	-3.51%
Cc1ccc(CC(=O)NCC(O)c2cc(Cl)cc(Cl)c2)cn1 (stereo not given)	-3.69%
Cc1cc(CN(C)C(=O)Nc2cnc3c(c2)c(C)nn3C)no1	3.77%
CC(C)c1ccc(OCCC(=O)N(C)CC(N)=O)cc1	6.77%
CNC(=O)C1CCCCN1C(=O)c1csc(-c2ccccc2)n1 (stereo not given)	2%
CCCN(CCC)S(=O)(=O)NC(C)C(=O)N(C)C (stereo not given)	-0.237%
CC(C)c1nc(CSc2nnc(-c3cccs3)n2CC(N)=O)no1	-142%
Cc1nc(S(=O)(=O)N2CCCCc3ccccc32)cn1C	-2.38%
CCOc1ccc(NC2CCN(CC(F)(F)F)C2=O)cc1C (stereo not given)	1.41%
CC(C)N1CCC(CNC(=O)COc2ccc(F)cc2F)C1 (stereo not given)	-2.17%
N#CC1(NC(=O)c2nccc3ccccc23)CCC1	6.13%
CCCc1n[nH]c(C2CN(CC(=O)N(C)Cc3ccco3)CCO2)n1 (stereo not given)	-4.84%
c1nc(-c2nc(C3CCOC3)no2)cs1 (stereo not given)	6.18%
CCN(CC)c1nc2sc(C(=O)NCC(=O)OC)cc2s1	1.05%
c1csc(-c2cc(CN3CCN(c4nccs4)CC3)no2)c1	13.2%
CN(C)c1cc2c(nn1)CCN(C(=O)Cc1ccc3c(c1)CCO3)C2	5.71%
O=C(NCCNc1ncccn1)N1CC=C(c2ccccc2)CC1	12.6%
O=C(Cc1ccon1)NC1CC2(CCC2)Oc2ccccc21 (stereo not given)	-6.71%

SMILES	cytotoxicity at 10 µM
COC(=O)N1CCC(Nc2cccc(F)c2C(C)=O)CC1	12.7%
Cc1cnn(C2CN(c3nc(C)cc(N(C)C)n3)C2)c1	-5.12%
Cc1ccc(CCNC(=O)NCc2cccc(OC(F)F)c2)cn1	-2.66%
O=C(NCc1ccccn1)NCC(c1ccco1)N1CCCCC1 (stereo not given)	-2.93%
Cc1cnn(CC2CN(CCS(=O)(=O)C(F)(F)F)CCO2)c1 (stereo not given)	2.5%
Cc1cn(CC(=O)NC2CCN(CC3CC3)CC2)c2ccccc12	0.951%
CCN(C(=O)COc1nc(Cc2ccc(F)cc2)no1)C1CC1	5.09%
Cc1ncncc1C(=O)NCCN1CCC(C)CC1	-8.76%
Cc1ncsc1CCN1CCC(N(C)Cc2noc(C(C)C)n2)C1 (stereo not given)	2.17%
OCC1CCCN1c1cc(NCc2cc3ccccc3o2)ncn1 (stereo not given)	7.53%
CCN(C(=O)CNc1cc(C)c(F)cc1C(N)=O)C1CC1	2.14%
CS(=O)(=O)CCCOc1cccc(-n2ccnc2)c1	5.13%
CCC(C)(CC(=O)O)NC(=O)Cc1ccccc1Br (stereo not given)	1.29%
Cc1cc(CS(=O)(=O)CC(=O)N2c3ccccc3CC2C)no1 (stereo not given)	-0.284%
CCCS(=O)(=O)N1CCN(C(=O)CO)CC1	-1.96%
CC(C)Oc1nnc(SCC(=O)NCC(=O)N2CCCC2)s1	1.38%
CCC(C)(C)NC(=O)c1ccc(-c2ccco2)[nH]c1=O	-15.6%
CCCC1CCCN(C(=O)Nc2ccnc(C(=O)N(C)C)c2)CC1 (stereo not given)	9.58%
CC(C)N(C)CC(=O)NCCc1nc(C(F)(F)F)cs1	5.07%
c1csc(-c2nc(CN3CCCC3Cn3cncn3)co2)c1 (stereo not given)	-11.5%
O=C(c1ccccn1)N1CCc2ncnc(-c3ccncc3)c2CC1	-1.82%
Cc1nc(CN2CCN(Cc3cc4n(n3)CCNC4)CC2)cs1	-3.25%

SMILES	cytotoxicity at 10 µM
CCCc1cc(C(=O)N2CCC3(CCCN(CCOC)C3=O)C2)cs1 (stereo not given)	-167%
N[C@@H]1CCN(Cc2cc(-c3ccccc3OC(F)(F)F)no2)C[C@H]1O	2.42%
Cc1ccn(CCNc2ncnc3c2CCN(c2cnccn2)CC3)n1	-1.81%
Cc1nc(CCC(=O)N2Cc3cnc(-c4ccccc4)nc3C2)n[nH]1	-0.227%
CCc1ncc2c(n1)CN(c1cc(NC3CC3)nc(N)n1)C2	5.75%
O=C1NCCN1CCNCC1(O)CCCN(CCC2CCCCC2)C1=O (stereo not given)	-1.04%
CCCc1nnc(N2CC[C@](C)(O)[C@H](C)C2)s1	-10.4%
CCCNC(=O)N1CCC(c2nnc(Cn3cccn3)n2C2CC2)CC1	-7.92%
CCCNC(=O)N1CCc2ccc(S(=O)(=O)N3CCN(C)CC3)cc2C1	-10%
Cc1cc(-c2nccn2CCN2CCCCC2CO)oc1C (stereo not given)	0.264%
CC1(C(=O)NCc2cccnc2Oc2ccc(F)c(F)c2)CCCNC1 (stereo not given)	-0.37%
Oc1cccc(-c2cc(C3CCN(Cc4cncnc4)C3)ccn2)c1 (stereo not given)	5.06%
CCn1c(Cn2cncn2)nnc1C1CCN(Cc2cccnc2)CC1	5.91%
CCc1nc(N2CCC3(CC2)[C@H](O)C[C@@H]3O)ncc1C	6.02%
CCCn1nc(C)c(CNC(=O)c2snnc2C)c1C	-15.5%
O=C1CSc2ccccc2N1CC(=O)N1CCCCC1c1nccs1 (stereo not given)	14.4%
CN(CCCO)Cc1cc(Cl)ccc1OCC(O)CN1CCCCCC1 (stereo not given)	2.71%
CCCc1noc(-c2cn(CC(=O)N(CC)CC)nn2)n1	3.35%
Cc1ccc(N2CCN(C(=O)CCC(F)(F)F)C(C)C2)cc1 (stereo not given)	-143%
CN(Cc1ccon1)C(=O)C1CC(=O)N(Cc2cccnc2)C1 (stereo not given)	-3.83%
Cc1ccnc(N2CCC(=O)N(Cc3ccc(F)cc3)C(C(C)C)C2)n1 (stereo not given)	0.538%
COC(=O)N1CC(C)=C(C)CN1C(=O)Nc1ccc(Cl)c(Cl)c1	-1.53%

SMILES	cytotoxicity at 10 µM
CN(C)CC1CN(Cc2nc(-c3cccnc3)no2)CCO1 (stereo not given)	-2.03%
CC1COCCN1Cc1nc(-c2ccc(Br)s2)no1 (stereo not given)	-2.45%
Cc1noc(CNC2CCCN(Cc3noc(C4CC4)n3)C2)n1 (stereo not given)	-1.7%
CC(Cn1ccnc1)NC(=O)C1(c2ccc(F)cc2)CCCC1 (stereo not given)	-9.98%
O=C(NCc1cc[nH]n1)NCC(O)c1ccc(F)c(F)c1 (stereo not given)	-21%
Cc1cccc(N2CCN(C(=O)NC(C)c3nncn3C)CC2)c1C (stereo not given)	-4.41%
CCOc1ncccc1CNC(=O)Nc1ccc(OC)c(OC)c1	-3.82%
CC(CNC(=O)c1cc(C2CC2)on1)N1CCc2ccccc21 (stereo not given)	-11.8%
O=C(CCn1cncn1)NCC(c1ccco1)N1CCCC1 (stereo not given)	-3.62%
COc1ccsc1C(=O)N1CCCN(Cc2cscn2)CC1	-9.12%
Cc1nc(C)n(C2CCCN(C(=O)c3cccc4[nH]ncc34)C2)n1 (stereo not given)	-4.72%
CC(C)c1nccn1C1CCCN(C(=O)c2ccc3c(c2)COC3)C1 (stereo not given)	3.19%
O=C(CCN1CCN(c2ccc3nncn3n2)CC1)NC1CCCC1	-27.5%
CC(CNCc1ccncc1)Oc1ccccn1 (stereo not given)	-1.71%
CCc1ccc(CN2CCc3ncnc(-c4cccnc4)c3CC2)o1	12.8%
CC(C)NC(=O)N1CCC2(CC1)C(=O)NCCN2Cc1ccccc1	1.29%
CC(=O)N1[C@H](CN(C)C)C[C@@H]2CN(C(=O)c3cnc(C)cn3)CC[C@@H]21	-2.89%
CN(C)C(=O)CC1CC2(CCN(CC3CC3)CC2)Oc2ccccc21 (stereo not given)	-3.51%
CC(=O)c1cc(CN2C[C@@H]3CC[C@H]2CN(S(C)(=O)=O)C3)cs1	8.35%
Cc1ccoc1C1=NNC(=CN2CCOC(Cn3cccn3)C2)O1 (stereo not given)	-7.69%
CCc1ccc(NC(=O)N2C[C@@H]3C[C@H](C(=O)NC4CCC4)[C@H](C2)O3)cc1	-2.25%
CCCN1C[C@@H]2CC[C@H]1CN(C(=O)Cc1c(C)[nH]c(CC)nc1=O)C2	-0.529%
